dFosB activator: enhances mouse delta FosB homodimer DNA binding. P13346. purified delta FosB, TAMRA-CDK5 oligo fluorescence polarization; percent of positive-control signal above neutral wells. activation, % at 25 µM. 0.99% of 340,000 active. AID 493131;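 active means mean activation above about 17%, with every replicate also reaching it, limit read from the data, passing the limit was not always enough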
Target sequence (P13346 whole entry, looked up): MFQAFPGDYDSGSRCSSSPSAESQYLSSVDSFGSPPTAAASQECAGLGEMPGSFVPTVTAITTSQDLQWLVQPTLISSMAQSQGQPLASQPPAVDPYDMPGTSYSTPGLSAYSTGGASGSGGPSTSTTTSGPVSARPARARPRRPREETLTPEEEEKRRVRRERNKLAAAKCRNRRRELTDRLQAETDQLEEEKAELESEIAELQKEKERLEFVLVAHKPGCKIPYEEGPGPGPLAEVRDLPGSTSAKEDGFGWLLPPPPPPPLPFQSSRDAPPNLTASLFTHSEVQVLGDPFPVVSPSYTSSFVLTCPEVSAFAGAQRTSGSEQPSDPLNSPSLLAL
VIM-2 inh: inhibitors of Pseudomonas aeruginosa VIM-2 metallo-beta-lactamase; purified VIM-2, nitrocefin hydrolysis, epi-absorbance fluorescence; inhibition, % at 5.6 µM; 0.89% of 290,000 active; AID 1527;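 active means inhibition above the mean of all tested compounds plus 3 SD, cutoff set per screening run, cut at about 7.5% in these data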;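 further: red hydrolysis product quenches plate fluorescence so inhibitors raise well fluorescence; 0% = enzyme with DMSO and 100% = DMSO without enzyme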
HTR2A ag: agonists of mouse serotonin 5-HT2A receptor (HTR2A). CHO-K1 mHTR2A beta-arrestin complementation, luminescence; percent of 30 µM serotonin response. activation, % at 7.6 µM. 0.66% of 360,000 active;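 active means activation above a run cutoff, the mean activation of all tested compounds plus 3 SD, cut at about 14% in these data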;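 further: 0% = plate median of compound wells and 100% = 30 µM serotonin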
IMP-1 inh-1: inhibitors of Pseudomonas aeruginosa IMP-1 metallo-beta-lactamase; 0.45% of 290,000 active; AID 1556; inhibition, % at 5.6 µM; purified IMP-1, nitrocefin hydrolysis, epi-absorbance fluorescence;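 active means inhibition above the mean plus 3 SD of all compounds in the same screening run, cut at about 4.5% in these data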;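 further: 0% = IMP-1 with DMSO and 100% = DMSO wells lacking enzyme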
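System: purified IMP-1 / Input: IMP-1 dispensed at 0.2 nM / Medium: 50 mM HEPES pH 7.1, 50 µM ZnSO4, 0.05% Brij 35 / Timing: 15 min enzyme–compound preincubation, then 25 min nitrocefin reaction, 25 °C / Technique: plate fluorescence quenching by hydrolysis product, ex 480/em 530 nm / Repeats: singlicate testing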
IMP-1 inh-2: blocks IMP-1 metallo-beta-lactamase in VIM-2 selectivity screen; purified IMP-1, nitrocefin hydrolysis, epi-absorbance fluorescence; shares compounds with VIM-2 inh; 1,300 tested, under 10 active; inhibition, % at 5.6 µM; call rule not given here;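 further: 0% = enzyme with vehicle and 100% = vehicle without enzyme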
VIM-2 FRET ctr: VIM-2 FRET inhibition, artifact counter-screen; shares compounds with VIM-2 inh; purified VIM-2, CCF2 FRET substrate hydrolysis; inhibition, % at 5.6 µM; 23% of 1,300 active;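 active means inhibition above the mean of all tested compounds plus 3 SD, cut at about 19% in these data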;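 further: 0% = VIM-2 plus DMSO and 100% = no enzyme wells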
TEM-1 inh: blocks E. coli TEM-1 beta-lactamase in VIM-2 selectivity screen. shares compounds with VIM-2 inh. AID 1866. inhibition, % at 5.6 µM. 3% of 1,300 active. Purified TEM-1, nitrocefin hydrolysis, epi-absorbance fluorescence;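 active means inhibition above that campaign's mean inhibition plus 3 SD, cut at about 0.46% in these data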;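 further: 0% = TEM-1 with DMSO and 100% = TEM-1 with 100 µM potassium clavulanate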
Target sequence (P62593 whole entry, looked up): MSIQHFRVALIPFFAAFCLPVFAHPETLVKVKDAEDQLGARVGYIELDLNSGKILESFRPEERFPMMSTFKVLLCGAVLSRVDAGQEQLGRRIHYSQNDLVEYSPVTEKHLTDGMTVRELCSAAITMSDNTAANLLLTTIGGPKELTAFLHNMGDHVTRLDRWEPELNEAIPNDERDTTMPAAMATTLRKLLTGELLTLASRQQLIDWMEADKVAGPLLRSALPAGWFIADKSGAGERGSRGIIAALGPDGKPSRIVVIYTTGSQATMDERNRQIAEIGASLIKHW
VIM-2 confirm 2: confirmation of P. aeruginosa VIM-2 metallo-beta-lactamase inhibitors; shares compounds with VIM-2 inh; AID 2187; inhibition, % at 5.6 µM; 96% of 1,300 active; purified VIM-2, nitrocefin hydrolysis, epi-absorbance;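 active means inhibition of the VIM-2 beta-lactamase enzyme above about 11% from the earlier first-round screen, limit read from the data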;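 further: 0% = VIM-2 with DMSO and 100% = buffer wells without enzyme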
* marks the source's active call; other numbers are inactive results; . = not tested or not shown. In the library only some 2.5% were active in any assay of this set; here they are far more common.

SMILES	dFosB activator	VIM-2 inh	HTR2A ag	IMP-1 inh-1	IMP-1 inh-2	VIM-2 FRET ctr	TEM-1 inh	VIM-2 confirm 2
C[C@@]12CCC3[C@@](CCC4[C@@]3(C)CCC[C@@]4(C)C(=O)NC3CCCCC3)(CC1=O)C2 (stereo partly drawn)	-4	.	4	.	.	.	.	.
COc1ccc(/C=C2/SC(c3ccc(C)cc3)=NC2=O)cc1OC	-5	15*	-3	0	9.4*	-2	20*	14*
CCN1CCN(c2ccc(N=Cc3ccc(O)cc3O)cc2)CC1	-4	27*	-2	-5	-7	-3	-10	45*
O=c1[nH]c2c(s1)C(c1cccnc1)C1C3CCC(C3)C1S2 (stereo not drawn)	-3	84*	2	4	-4	89*	-10	83*
COc1ccc2nc(C)cc(Nc3ccc(C(=O)O)cc3)c2c1	-5	3	0	-1	.	.	.	.
CCSc1nccc(-c2nn(-c3ccc(C)cc3)ccc2=O)n1	-7	28*	-10	0	-1	4	0	39*
CC(=O)c1c2c3c(cccc3n(C)c1=O)C(=O)c1ccccc1-2	.	22*	.	3	-2	-3	-4	30*
Cn1nc(-c2ccc(C(=O)N3CCN(CCO)CC3)cc2)c2ccccc2c1=O	5	65*	-4	-4	-3	2	-6	69*
CC(Oc1ccc2c3c(c(=O)oc2c1)CCCC3)C(=O)NCCCn1ccnc1 (stereo not drawn)	-7	23*	-2	-4	-4	-6	-6	40*
Cc1nc(Nc2ccc(Cl)c(Cl)c2)sc1C(=O)Nc1ccccc1	-15	0	-5	0	.	.	.	.
CC(C)OCCCN(C)C1CCN(S(=O)(=O)c2ccc(-c3cc(C(F)(F)F)no3)s2)CC1	3	4	-7	-2	.	.	.	.
CC(/C=N/n1c(-c2ccco2)n[nH]c1=S)=C\c1ccccc1	-9	13*	6	-3	-3	40*	-7	23*
CN1CCCC1CCNc1ccc2c(=O)c3ccccc3oc2c1 (stereo not drawn)	7	17*	0	-2	-2	-12	-14	27*
c1csc(C2=Nn3c(nnc3-c3ccncc3)SC2)c1	-1	1	-2	-3	.	.	.	.
Cn1c(C(=O)NCc2ccccn2)cc2c(=O)n(C)c3ccccc3c21	-37	16*	-5	2	-3	3	-6	25*
CCCCCNC(=O)C1CCC(Cn2c(=S)[nH]c3ccccc3c2=O)CC1 (stereo not drawn)	-10	0	0	-1	.	.	.	.
CCC(c1n[nH]c(=S)n1-c1ccccc1)N(C)C (stereo not drawn)	-10	17*	-2	-6	-3	34*	-4	26*
Cc1ccc(S(=O)(=O)N2CCN(C(=O)c3ccc(COc4ccccc4)o3)CC2)cc1	-7	.	6	.	.	.	.	.
CN(C)S(=O)(=O)c1ccc(C(=O)NCc2nnc(SCC(=O)N3CCCC3)o2)cc1	-4	1	4	-1	.	.	.	.
CCc1ccc(Nc2nc(N3CCOCC3)nc(N3CCOCC3)n2)cc1	-2	0	1	-1	.	.	.	.
COc1ccc(C(=O)NC(C)c2ccc(-n3ccnc3)cc2)c(OC)c1OC (stereo not drawn)	-4	30*	-4	-2	-4	-6	-7	40*
Cc1cccc(C(=O)NCC(=O)N2CCCC2)c1	0	0	-4	-1	.	.	.	.
COc1cc(OC)cc(C(=O)N=c2sc3ccccc3n2C)c1	-18	-1	-7	-4	.	.	.	.
Cc1onc(-c2ccccc2)c1C(=O)N/N=C/c1ccco1	-1	34*	3	-5	-4	3	-5	2
CNS(=O)(=O)c1ccc(CNC[C@H]2O[C@@H](n3cnc(C(N)=O)n3)[C@H](O)[C@@H]2O)cc1	4	.	5	.	.	.	.	.
SMILES	dFosB activator	VIM-2 inh	HTR2A ag	IMP-1 inh-1	IMP-1 inh-2	VIM-2 FRET ctr	TEM-1 inh	VIM-2 confirm 2
CN1CCN(c2ccc(NC(=O)c3ccc4ccccc4c3)cc2)CC1	-3	25*	-4	-1	-1	-1	-6	34*
Cc1cc(C)c2c(n1)sc1c(N3CCN(C)CC3)ncnc12	-44	13*	7	-1	-2	0	-4	21*
O=C(COC(=O)c1ccc(Cl)c(S(=O)(=O)N2CCCCC2)c1)NC1CCCCC1	.	.	-3	.	.	.	.	.
CN(C)c1ccc(/C=N/NC(=O)c2cc(-c3ccc4c(c3)OCO4)n[nH]2)cc1	7	-1	-4	-2	.	.	.	.
Cc1ccc2nc3c(c(Nc4ccc(O)cc4)c2c1)CCC3	14	19*	-9	-4	-3	-2	-5	32*
CCCN1CCN(C(=O)CCn2c(=O)c3cccn3c3cccnc32)CC1	-7	13*	-5	0	-4	-3	-6	24*
CCCS(=O)(=O)NC(=O)C1(C)CCN(C(=O)c2cc(C)oc2C)C1 (stereo not drawn)	.	.	3	.	.	.	.	.
O=C1C(=O)N(c2nccs2)C(c2ccccc2F)/C1=C(\O)c1ccc2c(c1)OCCO2 (stereo not drawn)	-10	21*	6	1	-3	33*	-5	22*
CCN1C(=O)[C@H]2[C@@H](c3ccc(-c4cccc(Cl)c4)cc3)N[C@@](C)(C(=O)OC)[C@H]2C1=O	-9	.	5	.	.	.	.	.
Cc1cc(C)n(-c2ccc([N+](=O)[O-])cc2-c2nn[nH]n2)n1	-7	26*	2	-2	-3	53*	-5	33*
Cc1cc(C)nc(N/N=C/c2cc3c(cc2[N+](=O)[O-])OCO3)n1	7	-2	-1	-4	.	.	.	.
CCOC(=O)c1cnc(-n2nc(C)cc2C)nc1NC1CCCCC1	-21	14*	14	-5	-6	-28	-7	28*
COc1ccccc1N1CCN(C2CCCN(C(=O)c3ccsc3)C2)CC1 (stereo not drawn)	-4	-2	-11	-2	.	.	.	.
S=c1[nH]nc(-c2ccco2)n1Cc1ccccc1	1	26*	0	1	-3	59*	-8	40*
CC(C)C[C@H]1CNC(=S)N1C[C@H]1CCCN1C[C@H](Cc1ccccc1)N1C[C@H](Cc2ccc(O)cc2)N(CC2CCCCCC2)C1=S	.	.	2	.	.	.	.	.
N#Cc1c(NC(=O)c2ccccc2)sc2c1CCCCC2	3	-2	-2	-3	.	.	.	.
O=C(NCc1cccc(C(F)(F)F)c1)c1c[nH]c(=O)s1	.	.	7	.	.	.	.	.
Cc1cc(NC(=O)c2ccc(C)c([N+](=O)[O-])c2)no1	-3	1	0	0	.	.	.	.
CC(=O)c1sc(NC(=O)c2ccccc2F)nc1-c1ccccc1	-11	-5	6	-2	.	.	.	.

Source: PubChem BioAssay (several laboratories)
